Here are results for one molecule from article PMC10213863 (Cell Reports Medicine, 2023).

For one assay, the target named is TLR2/6 (Homo sapiens, UniProt O60603+Q9Y2C9). The assay is described as follows: Ramos Blue reporter B cell line, FSL-1 stimulation. Particulars: Ramos cells; up to 10 μM; n = 4, data not shown. It counts as cell-based. The gist of the method: (§1)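 Ramos Blue B reporter cells were pre-treated 30 min at 37°C, 5% CO2 with increasing concentrations of test compound or 0.25% v/v DMSO. They were then stimulated with the respective agonist, and reporter activity was read.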
TLR2/6, sequence (O60603 21-784): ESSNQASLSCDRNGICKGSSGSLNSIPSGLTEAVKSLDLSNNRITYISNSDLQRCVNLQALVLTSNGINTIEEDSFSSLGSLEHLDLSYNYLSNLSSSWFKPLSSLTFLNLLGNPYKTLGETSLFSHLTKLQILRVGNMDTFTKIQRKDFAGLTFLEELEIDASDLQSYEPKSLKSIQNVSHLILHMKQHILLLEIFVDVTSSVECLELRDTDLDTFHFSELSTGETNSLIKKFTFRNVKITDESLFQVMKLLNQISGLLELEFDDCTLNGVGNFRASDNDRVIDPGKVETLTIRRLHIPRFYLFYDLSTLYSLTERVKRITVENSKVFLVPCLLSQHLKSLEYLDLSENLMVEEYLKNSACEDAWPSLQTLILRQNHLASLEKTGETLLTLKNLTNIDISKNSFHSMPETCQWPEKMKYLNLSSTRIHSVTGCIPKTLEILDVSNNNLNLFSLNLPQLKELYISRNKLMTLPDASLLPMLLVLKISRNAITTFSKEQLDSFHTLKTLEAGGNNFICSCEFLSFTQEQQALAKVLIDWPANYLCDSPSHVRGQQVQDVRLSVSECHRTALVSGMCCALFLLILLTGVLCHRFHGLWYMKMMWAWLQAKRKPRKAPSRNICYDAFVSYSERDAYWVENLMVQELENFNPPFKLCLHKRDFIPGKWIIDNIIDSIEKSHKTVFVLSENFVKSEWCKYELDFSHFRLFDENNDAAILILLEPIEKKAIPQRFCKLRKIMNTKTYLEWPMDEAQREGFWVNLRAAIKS
TLR2/6, sequence (Q9Y2C9 32-796): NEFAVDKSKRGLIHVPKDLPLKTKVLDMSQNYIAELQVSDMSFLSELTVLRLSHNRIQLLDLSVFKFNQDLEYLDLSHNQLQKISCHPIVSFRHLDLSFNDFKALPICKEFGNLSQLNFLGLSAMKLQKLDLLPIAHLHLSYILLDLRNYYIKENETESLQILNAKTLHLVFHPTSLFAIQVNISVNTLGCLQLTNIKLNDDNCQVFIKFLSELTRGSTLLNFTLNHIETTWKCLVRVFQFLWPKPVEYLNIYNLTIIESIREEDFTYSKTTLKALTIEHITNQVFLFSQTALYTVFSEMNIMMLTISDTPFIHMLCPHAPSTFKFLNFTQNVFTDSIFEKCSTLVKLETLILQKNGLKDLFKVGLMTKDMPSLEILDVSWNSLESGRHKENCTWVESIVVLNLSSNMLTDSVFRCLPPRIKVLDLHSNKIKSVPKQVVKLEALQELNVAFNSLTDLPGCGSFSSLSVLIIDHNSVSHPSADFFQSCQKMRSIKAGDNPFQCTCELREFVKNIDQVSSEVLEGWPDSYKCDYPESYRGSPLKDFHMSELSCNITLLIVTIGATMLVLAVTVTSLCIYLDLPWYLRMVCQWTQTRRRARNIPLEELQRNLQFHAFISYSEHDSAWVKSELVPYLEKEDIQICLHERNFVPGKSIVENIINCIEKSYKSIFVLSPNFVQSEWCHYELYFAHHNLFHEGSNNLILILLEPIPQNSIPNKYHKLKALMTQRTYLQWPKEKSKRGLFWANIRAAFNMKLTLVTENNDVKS

The test system of assay [1] is tumor necrosis factor (TNF) receptor. The assay is described as follows: Ramos Blue reporter B cell line, TNF stimulation. It is filed as cell-based, human. Particulars: Ramos cells; up to 10 μM; n = 4, data not shown. The gist of the method: as §1
Assay [2] deals with T1, TLR8 (Homo sapiens, UniProt Q9NR97).
T1 sequence (Q9NR97 27-1041): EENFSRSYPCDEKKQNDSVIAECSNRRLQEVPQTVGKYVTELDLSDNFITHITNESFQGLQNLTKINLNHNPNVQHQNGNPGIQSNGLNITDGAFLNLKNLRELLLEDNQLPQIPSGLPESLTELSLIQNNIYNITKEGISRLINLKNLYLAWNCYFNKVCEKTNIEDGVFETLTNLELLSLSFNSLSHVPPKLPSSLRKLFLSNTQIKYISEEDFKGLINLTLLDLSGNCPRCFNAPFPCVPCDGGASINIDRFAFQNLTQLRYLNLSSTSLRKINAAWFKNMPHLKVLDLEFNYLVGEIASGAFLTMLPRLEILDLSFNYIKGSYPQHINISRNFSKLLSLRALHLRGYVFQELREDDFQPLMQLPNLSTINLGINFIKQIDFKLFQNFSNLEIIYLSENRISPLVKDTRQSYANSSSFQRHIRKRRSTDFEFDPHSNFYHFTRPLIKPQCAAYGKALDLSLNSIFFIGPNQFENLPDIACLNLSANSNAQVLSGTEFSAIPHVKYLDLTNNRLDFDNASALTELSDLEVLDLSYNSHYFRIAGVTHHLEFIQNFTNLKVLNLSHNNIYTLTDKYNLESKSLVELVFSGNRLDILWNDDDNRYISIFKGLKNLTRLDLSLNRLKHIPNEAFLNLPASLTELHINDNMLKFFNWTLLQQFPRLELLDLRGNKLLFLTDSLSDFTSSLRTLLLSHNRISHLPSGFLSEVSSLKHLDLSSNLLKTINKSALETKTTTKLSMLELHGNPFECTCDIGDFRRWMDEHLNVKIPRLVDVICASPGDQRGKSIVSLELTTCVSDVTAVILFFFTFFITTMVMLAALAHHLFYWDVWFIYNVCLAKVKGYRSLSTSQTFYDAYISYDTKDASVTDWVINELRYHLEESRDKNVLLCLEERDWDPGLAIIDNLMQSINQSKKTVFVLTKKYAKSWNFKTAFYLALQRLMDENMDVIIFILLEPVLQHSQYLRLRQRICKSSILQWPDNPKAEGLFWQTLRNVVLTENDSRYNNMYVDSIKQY
The assay can be described thus: HEK293-NFkB-luciferase reporter cells transfected with TLR8, R848 stimulation. It is filed as cell-based. The method, boiled down: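 HEK293-NFkB-luciferase cells stably expressing HA-tagged human TLR7 or TLR8 were pre-treated 60 min at 37°C, 5% CO2 with increasing concentrations of test compound or 0.25% v/v DMSO. They were then stimulated 6 h with R848: 0.3 μM for TLR7, 4 μM for TLR8. Luciferase activity […] was read by Bright-Glo luminescence.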
In general terms: In a reporter assay the amount or activity of a reporter protein is the signal.

For another assay, the target named is TLR4 (Homo sapiens, UniProt O00206). The assay can be described thus: Human PBMC cytokine secretion, TLR4 agonist. It is filed as cell-based. Particulars: human PBMCs; up to 10 μM; n = 5 donors. The method, boiled down:
(§2)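 Human PBMCs were pre-incubated 30 min with test compound, then stimulated with the respective TLR or IL-1R agonist at doses from earlier work. Cytokines in supernatants were quantified by immunoassay. Viability across the dose range was checked by CellTiter-Glo.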

Another assay concerns the target TLR1/2 (Homo sapiens, UniProt O60603+Q15399). The assay can be described thus: Human PBMC cytokine secretion, TLR1/2 agonist. Conditions: human PBMCs; up to 10 μM; n = 5 donors, data not shown. It is filed as cell-based. The method, boiled down:
as §2

Assay [3] has as its target T1, TLR8. The assay can be described thus: Human neutrophil ROS production, TL8-506 stimulation. It is filed as cell-based. The gist of the method: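 Cells were pre-treated 30 min with increasing concentrations of test compound or 0.1% v/v DMSO. They were then stimulated 30 min at 37°C, 5% CO2 with TL8-506 or PMA (50 ng/mL). ROS was detected with 2 μM dihydrorhodamine for 15 min at 37°C and read by flow cytometry. Signals were normalized to vehicle; viability was checked by CellTiter-Glo.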

Another assay has as its system NZB/W F1 mice. The assay can be described thus: Mouse NZB/W F1 model of lupus, MHV370 in food. It counts as in vivo. The gist of the method: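 NZB/W F1 mice entered at 23 weeks and were randomized into groups of 14 (mean proteinuria 0.1–0.5 mg/mL). They were dosed with test compound in food. Weight was recorded twice weekly; proteinuria weekly by quantitative protein assay (BSA standard). Serum IgG autoantibodies were measured by ELISA at 1:100 or 1:300, with DWEYS peptide for NMDAR, HRP anti-IgG (1:10′000) and TMB. Kidney IgG was stained by IHC; positive/total area was averaged over ten sections per mouse.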

[4] abbreviates: 0.1% MHV370 in food, kidney histology.
Where [5] appears, read: MHV370-laced food, at termination.

Broadly, the IC50 is the midpoint of a concentration-inhibition curve. Low values mean greater potency in that assay, high ones weaker potency in that assay.

TLR4, sequence (O00206 24-839): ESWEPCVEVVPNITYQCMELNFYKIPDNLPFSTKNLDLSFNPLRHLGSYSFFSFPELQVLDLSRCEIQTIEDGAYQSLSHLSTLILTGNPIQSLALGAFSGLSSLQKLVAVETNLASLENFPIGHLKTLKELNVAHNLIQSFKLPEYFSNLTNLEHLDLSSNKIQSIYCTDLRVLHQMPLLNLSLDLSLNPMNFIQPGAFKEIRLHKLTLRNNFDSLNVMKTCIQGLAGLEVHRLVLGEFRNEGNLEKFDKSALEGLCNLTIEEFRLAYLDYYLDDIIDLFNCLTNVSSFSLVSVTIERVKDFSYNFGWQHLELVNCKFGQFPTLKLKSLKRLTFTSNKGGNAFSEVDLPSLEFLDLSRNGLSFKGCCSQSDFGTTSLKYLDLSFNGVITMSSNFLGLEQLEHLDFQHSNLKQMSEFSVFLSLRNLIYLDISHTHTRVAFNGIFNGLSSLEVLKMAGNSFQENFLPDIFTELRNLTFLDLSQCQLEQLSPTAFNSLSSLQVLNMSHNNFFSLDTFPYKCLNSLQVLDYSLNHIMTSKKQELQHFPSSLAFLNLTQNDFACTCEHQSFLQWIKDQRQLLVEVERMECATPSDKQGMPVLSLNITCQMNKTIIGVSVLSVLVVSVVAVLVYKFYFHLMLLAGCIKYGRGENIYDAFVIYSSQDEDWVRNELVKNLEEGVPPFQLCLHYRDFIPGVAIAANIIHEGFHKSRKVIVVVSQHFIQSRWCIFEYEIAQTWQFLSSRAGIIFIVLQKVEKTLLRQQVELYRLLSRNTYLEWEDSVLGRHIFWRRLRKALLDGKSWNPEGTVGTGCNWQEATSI
TLR4, sequence (Q9Y6Y9 19-160 partner): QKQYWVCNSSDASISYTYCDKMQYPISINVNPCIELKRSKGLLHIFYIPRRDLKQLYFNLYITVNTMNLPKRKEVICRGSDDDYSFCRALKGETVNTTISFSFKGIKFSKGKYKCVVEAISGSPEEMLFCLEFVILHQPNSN
TLR1/2, sequence (Q15399 25-786): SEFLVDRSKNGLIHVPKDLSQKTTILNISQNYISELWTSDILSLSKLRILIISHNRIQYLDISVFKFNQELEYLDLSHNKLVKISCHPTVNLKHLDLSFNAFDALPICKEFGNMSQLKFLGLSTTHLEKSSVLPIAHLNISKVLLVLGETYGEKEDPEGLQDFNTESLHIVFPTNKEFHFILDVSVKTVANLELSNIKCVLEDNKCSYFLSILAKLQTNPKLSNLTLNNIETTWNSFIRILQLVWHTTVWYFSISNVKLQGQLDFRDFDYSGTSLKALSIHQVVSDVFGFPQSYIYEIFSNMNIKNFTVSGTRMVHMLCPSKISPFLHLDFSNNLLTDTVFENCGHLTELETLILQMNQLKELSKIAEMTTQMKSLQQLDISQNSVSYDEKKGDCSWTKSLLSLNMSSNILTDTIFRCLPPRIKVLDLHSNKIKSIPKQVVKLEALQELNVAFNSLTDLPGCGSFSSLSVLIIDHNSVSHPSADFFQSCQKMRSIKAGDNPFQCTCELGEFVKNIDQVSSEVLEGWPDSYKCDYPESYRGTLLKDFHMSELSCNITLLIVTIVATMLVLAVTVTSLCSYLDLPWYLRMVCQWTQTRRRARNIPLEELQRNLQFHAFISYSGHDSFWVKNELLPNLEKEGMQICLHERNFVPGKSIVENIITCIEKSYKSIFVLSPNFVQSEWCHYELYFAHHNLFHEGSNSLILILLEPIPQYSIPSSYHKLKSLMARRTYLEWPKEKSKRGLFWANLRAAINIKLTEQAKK
TLR1/2, sequence (O60603 21-784): as the sequence (O60603 21-784) above

For the molecule `Cc1cc(N2CCc3c(c(C)nn3CC34CCC(NC(=O)[C@@H]5COCCN5)(CC3)CC4)C2)c2cnn(C)c2n1` [MHV370, (S)-N-(4-((5-(1,6-dimethyl-1H-pyrazolo[3,4-b]pyridin-4-yl)-3-methyl-4,5,6,7-tetrahydro-1H-pyrazolo[4,3-c]pyridin-1-yl)methyl)bicyclo[2.2.2]octan-1-yl)morpholine-3-carboxamide], the “interference with TLR2/6-driven activity” value on TLR2/6 is “did not interfere”. The “interference with TNF receptor-driven activity” value in assay [1] was “did not interfere”. Also, on TLR8 [2], it took 4.5 ± 1.1 nM to reach half-maximal inhibition (IC50). In addition, the “interference with cytokine secretion, TLR4 agonist” value at TLR4 was “did not significantly interfere”. Moreover, on TLR1/2, the “interference with cytokine secretion, TLR1/2 agonist” value is “did not significantly interfere”. The same molecule gave an IC50 against TLR8 [3] of 5.2 ± 1.5 nM. For the same molecule, the “inhibition of proteinuria at low dose” value in the assay on NZB/W F1 mice (0.01% MHV370 in food) is given as “already achieved”. In addition, in the assay on NZB/W F1 mice (setting [4]), the “IgG deposits in the glomeruli” value is listed as “reduced”, the glomerulopathy entry was “reduced”, the “infiltration of kidneys with CD45R+ B cells” value is on record as “reduced” and the “infiltration of kidneys with CD138+ plasma cells” value was “reduced”. Further, the proteinuria entry in the assay with NZB/W F1 mice (MHV370-laced food) is listed as “effectively prevented”. Also, in the assay on NZB/W F1 mice (setting [5]), the “blood urea nitrogen (BUN)” value was “moderately reduced” and the “serum levels of CXCL13” value was “significantly reduced”. Further, in the assay on NZB/W F1 mice (serum at termination), the “IgG autoantibody levels against NMDAR” value is reported as “reduced”, the “IgG autoantibody levels against Smith (Sm)” value is given as “reduced”, the “IgG autoantibody levels against ribosomal P (RiboP)” value is “reduced” and the “serum antibodies against double-stranded DNA (dsDNA)” value is “not reduced”. Moreover, the “serum antibodies against histones” value in the assay on NZB/W F1 mice (serum at termination) was “not reduced”.
